# Activity calls are given as the source filed them. The calls are words filed in the database; no cut-off is given here.
# Assays:
# [1] = (§1) Antiproliferative activity against human 92.1 cells assessed as inhibition of cell growth after 72 hrs by CCK8 assay; type: functional, cell-based; conditions: Homo sapiens, 921, 72 h
# Method in brief: (§2)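 92.1 or MP41 cells in RPMI-1640 with 10% FBS were seeded at 3 × 10³ cells/well. Exposed to serial concentrations for 72 h at 37 °C, 5% CO₂. CCK-8 added for 1−4 h, absorbance read at 450 nm. IC₅₀ from concentration−response curve fit, mean ± SD.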
# 921 = assay: as §1; type: functional, cell-based; method in brief: as §2
# CHO = assay: Cytotoxicity against chinese hamster CHO cells overexpressing M1 receptor assessed as cell viability upto 20 uM for 24 hrs by CCK8 assay; type: cell-based, Cricetulus griseus
# Method in brief: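 CHO cells stably expressing the M₁ receptor were treated with a range of compound concentrations for 2 h or 24 h. Viability measured by CCK-8 and given as percentage. Mean ± SD of three independent experiments.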
# [2] = Induction of apoptosis in human MP41 cells assessed as viable cells at 15 uM after 48 hrs by Annexin-V-FITC/propidium iodide staining based flow cytometry (reference value: 93.6%); type: functional; conditions: read-out: Activity
# [3] = target: GNAQ/GNA11 (Homo sapiens) (UniProt P50148+P29992); assay: Inhibition of Galphaq/11 in human MP41 cells xenografted mouse tumor tissue assessed as induction of YAP phosphorylation at 10 to 30 mg/kg, ip administered for 21 consecutive days by Western blot analysis; type: organism-based; conditions: dose 10-30 mg/kg, time 21.0 day
# Method in brief: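 MP41 xenograft tumours from mice given 10 or 30 mg/kg/day ip for 21 consecutive days were analysed by Western blot. Probed for p-YAP, YAP, p-ERK and ERK, with GAPDH as loading control. Representative of triplicate experiments.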
smiles,measurement,setting,value
CC[C@@H](C)[C@H](N)C(=O)N1CCn2cc(-c3ccccc3)nc2[C@@H]1CC1CCCCC1,IC50,[1],10.1 µM
same,Activity,921,Dose-Dependent Effect
same,Activity,CHO,Non-Toxic
same,viability at 15 µM,[2],90.2%
same,inhibition,[3],Active

# — ChEMBL document CHEMBL4808167, “Design, Synthesis, and Evaluation of Small Molecule Gαq/11 Protein Inhibitors for the Treatment of Uveal Melanoma” (J Med Chem, 2021)
